ChEMBL document CHEMBL4251600, “Bioactive products from singlet oxygen photooxygenation of cannabinoids” (Eur J Med Chem, 2018)
Values after ≈ are worked out from the molar mass of the structure shown. Active and inactive are the calls of the source. No cut-off for these calls is given here.

What was measured:
Plasmodium falciparum [1] = experiment: Antiplasmodial activity against chloroquine-sensitive Plasmodium falciparum D6 infected in red blood cells incubated for 72 hrs by parasite LDH release based colorimetric assay; type: functional, organism-based; settings: D6, 72 h
Plasmodium falciparum [2] = experiment: Antiplasmodial activity against chloroquine-resistant Plasmodium falciparum W2 infected in red blood cells incubated for 72 hrs by parasite LDH release based colorimetric assay; type: functional, organism-based; settings: W2, 72 h
Cannabinoid receptor 2 [3] = target: T1, Cannabinoid receptor 2 (Homo sapiens, UniProt P34972); experiment: Displacement of [3H]CP-55,940 from recombinant human full length CB2 receptor expressed in HEK293 cell membranes after 90 mins by topcount method
Cannabinoid receptor 1 [4] = target: T2, Cannabinoid receptor 1 (Homo sapiens, UniProt P21554); experiment: Displacement of [3H]CP-55,940 from recombinant human full length CB1 receptor expressed in HEK293 cell membranes after 90 mins by topcount method
LLC-PK1 = experiment: Cytotoxicity against pig LLC-PK1 cells assessed as cell growth inhibition incubated for 48 hrs by neutral red dye based assay; parameters: species or system Sus scrofa; settings: Sus scrofa, LLC-PK1, 48 h; read-out: IC50
Pichia kudriavzevii = experiment: Antifungal activity against Candida krusei by modified CLSI based method; type: functional, organism-based
Staphylococcus aureus [5] = experiment: Antimicrobial activity against methicillin-resistant Staphylococcus aureus by modified CLSI based method; type: functional, organism-based
Cryptococcus neoformans = experiment: Antifungal activity against Cryptococcus neoformans by alamar blue assay; type: functional, organism-based
Leishmania donovani = experiment: Antileishmanial activity against Leishmania donovani promastigotes incubated for 48 hrs by alamar blue assay; type: functional, organism-based
Staphylococcus aureus [6] = experiment: Antimicrobial activity against Staphylococcus aureus by modified CLSI based method; type: functional, organism-based
SK-MEL = experiment: Anticancer activity against human SK-MEL cells assessed as cell growth inhibition up to 10 ug/ml incubated for 48 hrs by neutral red dye based assay; type: functional
Nakaseomyces glabratus = experiment: Antifungal activity against Candida glabrata by modified CLSI based method; type: functional, organism-based
Cannabinoid receptor 2 [7] = target: T1, Cannabinoid receptor 2; experiment: Agonist activity at recombinant human full length CB2 receptor expressed in HEK293 cell membranes at 100 uM after 2 hrs by [35S]GTP-gammaS binding assay relative to CP-55,940; type: functional
Cannabinoid receptor 1 [8] = target: T2, Cannabinoid receptor 1; experiment: Agonist activity at recombinant human full length CB1 receptor expressed in HEK293 cell membranes at 100 uM after 2 hrs by [35S]GTP-gammaS binding assay relative to CP-55,940; type: functional
Cannabinoid receptor 1 [9] = target: T2, Cannabinoid receptor 1; experiment: Agonist activity at recombinant human full length CB1 receptor expressed in HEK293 cell membranes after 2 hrs by [35S]GTP-gammaS binding assay; type: functional
Procedure, shortened: (§1)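 Membranes (20 µg/well) from HEK293 cells stably transfected with human CB1 or CB2 cDNA were incubated with test compound and 0.5 nM [35S]-GTP-γS. Buffer: 50 mM Tris-HCl, 0.2 mM EGTA, 9 mM MgCl2, 150 mM NaCl, 50 µM GDP, 1.4 mg/ml BSA. Incubation ran 2 h at 30°C and was stopped by vacuum filtration through GF/B filters with cold Tris-HCl. Nonspecific binding was taken with 40 µM GTP-γS.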

Cannabinoid receptor 2 [10] = target: T1, Cannabinoid receptor 2; experiment: Agonist activity at recombinant human full length CB2 receptor expressed in HEK293 cell membranes after 2 hrs by [35S]GTP-gammaS binding assay; type: functional; procedure, shortened: as §1
KB = experiment: Anticancer activity against human KB cells assessed as cell growth inhibition incubated for 48 hrs by neutral red dye based assay; type: functional
Vero = experiment: Cytotoxicity against African green monkey Vero cells assessed as cell growth inhibition incubated for 48 hrs by neutral red dye based assay; settings: Chlorocebus sabaeus
BT-549 = experiment: Anticancer activity against human BT549 cells assessed as cell growth inhibition incubated for 48 hrs by neutral red dye based assay; type: functional; settings: BT-549, 48 h
SK-OV-3 = experiment: Anticancer activity against human SKOV3 cells assessed as cell growth inhibition incubated for 48 hrs by neutral red dye based assay; type: functional; settings: SK-OV-3, 48 h
[11] = Cryptococcus neoformans, read-out: IC50
[12] = Staphylococcus aureus, read-out: IC50
[13] = Leishmania donovani, 48 h, read-out: IC50
[14] = Leishmania donovani, 48 h, read-out: IC90

T1 sequence (P34972 whole entry): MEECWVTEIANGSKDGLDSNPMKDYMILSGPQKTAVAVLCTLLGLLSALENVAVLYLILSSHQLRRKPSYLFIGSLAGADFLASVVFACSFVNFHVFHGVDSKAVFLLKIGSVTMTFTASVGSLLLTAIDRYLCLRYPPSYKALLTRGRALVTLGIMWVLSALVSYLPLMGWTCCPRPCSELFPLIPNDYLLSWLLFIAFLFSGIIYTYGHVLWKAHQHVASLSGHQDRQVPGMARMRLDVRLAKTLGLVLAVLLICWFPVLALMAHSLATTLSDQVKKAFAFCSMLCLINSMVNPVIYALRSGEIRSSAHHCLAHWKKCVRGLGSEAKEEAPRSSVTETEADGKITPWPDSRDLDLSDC
T2 sequence (P21554 whole entry): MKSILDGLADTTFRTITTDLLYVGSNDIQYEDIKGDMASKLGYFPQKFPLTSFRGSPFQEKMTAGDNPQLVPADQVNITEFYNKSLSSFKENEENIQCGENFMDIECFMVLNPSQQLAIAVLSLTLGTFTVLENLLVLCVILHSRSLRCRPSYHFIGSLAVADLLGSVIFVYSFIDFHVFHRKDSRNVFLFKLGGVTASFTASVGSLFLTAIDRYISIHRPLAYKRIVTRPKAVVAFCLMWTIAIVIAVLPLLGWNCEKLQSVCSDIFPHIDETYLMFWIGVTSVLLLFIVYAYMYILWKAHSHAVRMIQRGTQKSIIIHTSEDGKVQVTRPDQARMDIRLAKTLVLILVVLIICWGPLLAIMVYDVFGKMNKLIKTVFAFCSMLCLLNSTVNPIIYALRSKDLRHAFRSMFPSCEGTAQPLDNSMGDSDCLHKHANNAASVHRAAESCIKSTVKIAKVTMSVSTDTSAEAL

SMILES	IC50 (Plasmodium falciparum [1])	IC50 (Plasmodium falciparum [2])	IC50 (Cannabinoid receptor 2 [3])	Ki (Cannabinoid receptor 2 [3])	IC50 (Cannabinoid receptor 1 [4])	Ki (Cannabinoid receptor 1 [4])	IC50 (Pichia kudriavzevii)	MIC (Cryptococcus neoformans)	MIC (Staphylococcus aureus [6])	MIC (Pichia kudriavzevii)	MIC (Staphylococcus aureus [5])	MIC (Nakaseomyces glabratus)	other results
CCCCCc1cc(O)c2c(c1)OC(C)(C)C1=C2C(OC(C)=O)C(C)(OC)CC1 (centres undefined)	3.3 mg/L (≈ 8.2 µM)	3 mg/L (≈ 7.45 µM)	1.98 µM	0.99 µM	2.8 µM	1.4 µM							
C=C1C[C@H]2C3=C(OC(C)(C)[C@@H]2CC1OO)C(=O)C(CCCCC)=CC3=O (stereo in doubt; 26) [listing 1 of 2 here]							20 mg/L (≈ 55.5 µM)	5 mg/L (≈ 13.9 µM)	5 mg/L (≈ 13.9 µM)				IC50 (LLC-PK1): 9.95 mg/L (≈ 27.6 µM); IC50 (Staphylococcus aureus [5]): 15.3 mg/L (≈ 42.4 µM); IC50 (Cryptococcus neoformans): 2.05 mg/L (≈ 5.69 µM); IC50 (Leishmania donovani): 3.1 mg/L (≈ 8.6 µM); IC90 (Leishmania donovani): 8 mg/L (≈ 22.2 µM); IC50 (Staphylococcus aureus [6]): 2.41 mg/L (≈ 6.69 µM); IC50 (SK-MEL): Not Active
C=C1C[C@H]2c3c(O)cc(CCCCC)cc3OC(C)(C)[C@@H]2C[C@H]1O	2.4 mg/L (≈ 7.26 µM)	1.7 mg/L (≈ 5.14 µM)					Not Active	inactive	inactive	inactive	inactive	inactive	IC50 (Staphylococcus aureus [5]): Not Active; IC50 (Cryptococcus neoformans; [11]): 8.34 mg/L (≈ 25.2 µM); IC50 (Nakaseomyces glabratus): Not Active; IC50 (Staphylococcus aureus [6]; [12]): 10.7 mg/L (≈ 32.4 µM)
CCCCCc1cc(OC(C)=O)c2c(c1)OC(C)(C)C1=C2C2OC2(C)CC1 (centres undefined)			0.927 µM	0.464 µM	0.573 µM	0.286 µM							
CCCCCc1cc2c(c(OS(=O)(=O)c3ccc(C)cc3)c1)[C@H]1[C@@H](CC=C(C)[C@@H]1O)C(C)(C)O2								inactive	inactive	inactive	inactive	inactive	
CCCCCc1cc2c(c(OS(=O)(=O)c3ccc(C)cc3)c1)[C@@H]1CC(C)(OO)C=C[C@H]1C(C)(C)O2 (some centres undefined)			0.421 µM	0.211 µM	0.275 µM	0.137 µM							Emax (Cannabinoid receptor 2 [7]): 90%; Emax (Cannabinoid receptor 1 [8]): 20%; IC50 (Cannabinoid receptor 1 [9]): 0.097 µM; Ki (Cannabinoid receptor 1 [9]): 0.048 µM; IC50 (Cannabinoid receptor 2 [10]): 1.75 µM; Ki (Cannabinoid receptor 2 [10]): 0.876 µM
CCCCCc1cc(O)c2c(c1)OC(C)(C)C1=C2C(OCC)C(C)(O)CC1 (centres undefined)	3.6 mg/L (≈ 9.61 µM)	3.7 mg/L (≈ 9.88 µM)					Not Active	inactive	inactive	inactive	inactive	inactive	IC50 (Staphylococcus aureus [5]; [12]): 17.1 mg/L (≈ 45.6 µM); IC50 (Cryptococcus neoformans; [11]): 4.57 mg/L (≈ 12.2 µM); IC50 (Nakaseomyces glabratus): Not Active; IC50 (Leishmania donovani; [13]): 3 mg/L (≈ 8.01 µM); IC90 (Leishmania donovani; [14]): 6 mg/L (≈ 16 µM); IC50 (Staphylococcus aureus [6]; [12]): 4.86 mg/L (≈ 13 µM)
CCCCCc1cc(O)c2c(c1)OC(C)(C)[C@@H]1C=C[C@@](C)(O)C[C@@H]21			0.019 µM	0.0095 µM	0.93 µM	0.47 µM							IC50 (Cannabinoid receptor 1 [9]): 0.387 µM; Ki (Cannabinoid receptor 1 [9]): 0.193 µM; IC50 (Cannabinoid receptor 2 [10]): 11.4 µM; Ki (Cannabinoid receptor 2 [10]): 5.7 µM
CCCCCC1=CC(=O)C2=C(OC(C)(C)[C@@H]3CC[C@](C)(OCC)C=C23)C1=O	0.16 mg/L (≈ 0.43 µM)	0.2 mg/L (≈ 0.537 µM)	4.07 µM	2.03 µM	1.84 µM	0.919 µM	Not Active			inactive		inactive	IC50 (LLC-PK1): 2.25 mg/L (≈ 6.04 µM); IC50 (KB): 5.25 mg/L (≈ 14.1 µM); IC50 (Vero): 4.1 mg/L (≈ 11 µM); MIC (Staphylococcus aureus [5]; Staphylococcus aureus): 2.5 mg/L (≈ 6.71 µM); IC50 (Staphylococcus aureus [5]; [12]): 1.36 mg/L (≈ 3.65 µM); IC50 (Cryptococcus neoformans; [11]): 0.7 mg/L (≈ 1.88 µM); MIC (Cryptococcus neoformans; Cryptococcus neoformans, read-out: MIC): 2.5 mg/L (≈ 6.71 µM); IC50 (Nakaseomyces glabratus): Not Active; IC50 (Leishmania donovani; [13]): 0.06 mg/L (≈ 0.161 µM); IC90 (Leishmania donovani; [14]): 0.13 mg/L (≈ 0.349 µM); IC50 (Staphylococcus aureus [6]; [12]): 1.35 mg/L (≈ 3.62 µM); MIC (Staphylococcus aureus [6]; Staphylococcus aureus, read-out: MIC): 2.5 mg/L (≈ 6.71 µM); IC50 (BT-549): 4.2 mg/L (≈ 11.3 µM); IC50 (SK-OV-3): 4.35 mg/L (≈ 11.7 µM)
C=C1C[C@H]2C3=C(OC(C)(C)[C@@H]2CC1OO)C(=O)C(CCCCC)=CC3=O (stereo in doubt; 26) [listing 2 of 2 here]										inactive	inactive	inactive	
CCCCCc1cc(O)c2c(c1)OC(C)(C)C1=C2C(O)C(C)(OC)CC1 (centres undefined)			0.599 µM	0.3 µM	1.08 µM	0.538 µM							Emax (Cannabinoid receptor 2 [7]): 40%; IC50 (Leishmania donovani; [13]): 35 mg/L (≈ 97.1 µM); IC90 (Leishmania donovani; [14]): > 40 mg/L; Emax (Cannabinoid receptor 1 [8]): 20%
C[C@@H]1CC[C@H]2[C@@H](C)C(=O)O[C@@H]3O[C@@]4(C)CC[C@@H]1[C@]32OO4 [ARTEMISININ]		0.014 mg/L (≈ 0.0496 µM)											
